Most compounds without a hit are left out; they make up all but 2.6% or so of the library.
TCR-CD3 inh = inhibitors of human TCR-CD3 interaction, primary screen, biochemical, fluorescence, TAMRA-labeled TCR probe. T-cell receptor (TCR). inhibition, % at 9.4 µM. 0.37% of 360,000 active; in the data active = inhibition above about 19%;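 note: recombinant mutant TCR 2C K166C tagged with TAMRA read by polarization; 0% = receptor in buffer alone and 100% = receptor with positive control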
SIAE primary = human SIAE inhibitors, primary screen, biochemical, fluorescence polarization, FP-Rh probe, 1536-well HTS; SIAE FP-Rh probe binding; Sialate O-acetylesterase (Homo sapiens), Q9HAT2; inhibition, % at 9.66 µM; AID 1053197, 2014; 0.69% of 370,000 active;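 active = inhibition above a cutoff: mean of compounds within the control limits plus 3 SD of those, cut at about 17% in these data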;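 note: 0% = plate median of compound wells and 100% = probe without SIAE protein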
PRMT1 inh = PRMT1 methyltransferase inhibitors, primary screen, biochemical, fluorescence polarization. Protein arginine N-methyltransferase 1 (Homo sapiens), Q99873. recombinant PRMT1, activity-based probe fluorescence polarization. inhibition, % at 2.79 µM. 1.3% of 370,000 active. AID 652257, 2013;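 active = inhibition above about 21% made by adding two undisclosed values, limit read from the data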
mABHD4 FP = ABHD4 inhibitors, primary screen, biochemical, fluorescence polarization, mouse. purified mABHD4, FP-Rh probe fluorescence polarization. inhibition, % at 8.92 µM. 0.54% of 370,000 active;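 active = inhibition exceeding the mean over every tested compound plus 3 SD, cut at about 30% in these data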;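 note: 0% = plate median of compound wells and 100% = S159A mutant with DMSO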
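assay system = mABHD4 protein | compound dosing = single nominal dose of 8.92 µM, 0.89% DMSO final | read-out basis = percent inhibition of probe binding, normalized to plate controls | schedule = Enzyme–compound pre-incubation 45 min, then probe 60 min, both 25 °C | detection = fluorescence polarization, excitation 525 nm, emission 598 nm, BODIPY TMR filters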
HTRA1 inhibitor = HTRA1 serine protease inhibitors, primary screen, biochemical, fluorescence polarization, HTS. Q92743. recombinant HTRA1, FP-rhodamine activity-based probe. inhibition, % at 5.96 µM. 0.5% of 340,000 active. AID 504803, 2011; in the data active = inhibition above about 36%;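 note: 0% = enzyme with DMSO and 100% = wells lacking enzyme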
Target sequence (Q92743 whole entry, looked up): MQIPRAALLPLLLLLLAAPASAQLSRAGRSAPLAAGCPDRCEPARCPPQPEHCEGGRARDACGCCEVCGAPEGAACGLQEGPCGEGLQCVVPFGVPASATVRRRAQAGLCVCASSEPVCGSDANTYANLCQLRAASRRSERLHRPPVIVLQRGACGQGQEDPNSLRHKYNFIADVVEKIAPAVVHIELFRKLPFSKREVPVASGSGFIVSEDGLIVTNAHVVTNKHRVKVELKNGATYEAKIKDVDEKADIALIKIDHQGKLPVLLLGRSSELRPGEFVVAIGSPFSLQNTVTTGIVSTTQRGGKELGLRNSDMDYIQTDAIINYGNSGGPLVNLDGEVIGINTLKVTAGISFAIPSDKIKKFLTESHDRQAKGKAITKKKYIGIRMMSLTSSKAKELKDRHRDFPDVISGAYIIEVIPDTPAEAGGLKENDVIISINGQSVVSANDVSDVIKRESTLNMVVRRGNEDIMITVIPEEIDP
ABHD4 confirm = ABHD4 inhibitors, retest, confirmation, biochemical, fluorescence polarization, mouse; shares compounds with mABHD4 FP; purified mABHD4, FP-Rh probe fluorescence polarization; inhibition, % at 8.92 µM; 55% of 1,800 active;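 active = mean inhibition across replicates above the hit cutoff set in the primary screen, cut at about 30% in these data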;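 note: 0% = wild-type ABHD4 with DMSO and 100% = catalytically dead S159A mutant with DMSO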
* marks the source's active call; other numbers are inactive results; . = not tested or not shown.

SMILES	TCR-CD3 inh	SIAE primary	PRMT1 inh	mABHD4 FP	HTRA1 inhibitor	ABHD4 confirm
COc1ccc(-n2c(SCC(=O)Nc3ccc(Oc4ccccc4)cc3)nnc2-c2cccnc2)cc1	.	-1.8	4.2	-3.1	.	.
CCC(=O)N(Cc1ccccc1)c1ccccc1C(=O)Nc1cc(OC)ccc1OC	.	-8.1	-4.6	2.8	.	.
CCCCN(C)C(=O)C1CCN(S(=O)(=O)c2ccc3[nH]c(=O)oc3c2)CC1	.	3.0	6.3	5.8	.	.
Cc1nc2cc(C(=O)N3CCN(C(=O)C(C)(C)C)CC3)ccc2n1C1CCCC1	.	5.2	5.2	3.8	.	.
O=C(O)c1ccc(NS(=O)(=O)c2ccc3c(c2)C(=O)c2ccccc2C3=O)cc1	-3.6	4.7	-0.4	36.2*	.	58.0*
Cc1ccc2c(c1)N1C(=O)c3ccccc3C1C1=C(CC(C)(C)CC1=O)N2 (stereo not given)	-5.3	0.1	2.9	30.4*	-3.4	45.8*
O=C(CNc1cccc2ccccc12)N/N=C/c1ccccn1	3.0	16.4	0.5	38.7*	.	30.6*
CN(C(=O)c1ccccc1OCC(=O)Nc1ccc(Br)cc1)c1ccccc1	.	-15.3	1.2	-11.2	.	.
O=C(O)c1cc(-c2c[nH]c3ccccc23)nc2ccc3ccccc3c12	2.4	-3.1	4.0	30.8*	-10.5	16.4
COc1ccc(N2C(=O)CC(N3CCN(c4ccc(S(C)(=O)=O)cc4)CC3)C2=O)cc1 (stereo not given)	3.9	3.4	4.1	-3.9	-5.0	.
COC(=O)[C@]12C[C@H](CC(=O)N3CCOCC3)C(=O)N(Cc3ccc4c(c3)OCO4)C1=C[C@H](C(C)C)O[C@@H]2C1CC1	.	-7.0	6.3	0.5	.	.
CC(=O)c1c(C(C)=O)c(C)n(-c2cccc([N+](=O)[O-])c2)c1C	1.6	-2.3	-2.4	11.2	0.7	.
C[C@H]1[C@@H](OC(=O)NCCc2ccccc2)CC[C@@]23CCCN2C(=O)CCC[C@@H]13	.	-9.4	3.3	4.8	.	.
CCOC(=O)N[C@@H](Cc1cccnc1)C(=O)N1CCC[C@H]1C(=O)NC1CCCC1	0.7	-2.7	4.6	-1.9	.	.
Cc1ccc(C(=O)Nc2nc3ccccc3[nH]2)cc1	-7.8	-5.8	0.8	30.0*	-3.6	21.0
Cn1c(=O)c2cc(S(=O)(=O)N3CCN(CCO)CC3)ccc2n(C)c1=O	.	-2.2	-5.2	2.5	.	.
C[C@@H]1CCCCO[C@H](CN(C)Cc2ccc(Cl)c(Cl)c2)[C@H](C)CN([C@@H](C)CO)C(=O)c2cc(NC(=O)Nc3ccc(F)cc3)ccc2O1	0.6	-16.2	-5.0	-1.5	-37.4	.
CCOn1c(=O)c(-c2cccs2)[n+]([O-])c2ccccc21	7.4	-2.7	-1.7	5.6	27.1	.
Nc1ccc2c(c1)-c1ccccc1S(=O)(=O)N2	0.5	14.0	22.2*	49.9*	29.6	31.1*
COc1ccc(-c2cn(Cc3ccc([N+](=O)[O-])cc3)nn2)cc1	0.9	2.0	-1.3	3.8	-9.1	.
CCc1ccc(NC2=CC(=O)CC(c3ccco3)C2)cc1 (stereo not given)	-7.6	-1.6	5.1	37.5*	0.8	12.0
COC(=O)C1=C(C)N(Cc2cccc(C(F)(F)F)c2)C(=NCc2ccc(OC)cc2)NC1c1ccccc1C(F)(F)F (stereo not given)	-1.2	4.2	0.3	6.8	.	.
C[C@@H]1C=CCCO[C@]12C(=O)N(CC1CC1)c1cccc(Br)c12	4.3	8.7	-4.4	39.7*	.	40.0*
CN(C)/C=C/c1oc2ccc(O)cc2c1[N+](=O)[O-]	0.9	-2.1	13.9	32.4*	4.4	5.0
O=C(N/N=C/c1ccc(Cl)cc1Cl)c1cccc(N2CCCC2=O)c1	1.9	-8.4	-4.7	-4.0	-0.6	.
SMILES	TCR-CD3 inh	SIAE primary	PRMT1 inh	mABHD4 FP	HTRA1 inhibitor	ABHD4 confirm
CC(C)(C)OC(=O)N1CCC(c2ccc[nH]2)(c2c[nH]c3ccccc23)CC1	.	-0.6	2.6	-2.3	.	.
Oc1ccc(NC(=S)N=Nc2c(O)[nH]c3ccc(Br)cc23)cc1	-1.5	8.4	-3.9	30.4*	8.7	32.8*
CCOC(=O)CSc1nc(Nc2ccc3c(c2)OCO3)c2ccccc2n1	-0.8	9.4	-2.8	40.0*	-8.5	32.4*
COC(=O)[C@]12C[C@H](CC(=O)NCc3cccs3)C(=O)N(Cc3ccccc3)C1=C[C@H](COCc1ccccc1)O[C@@H]2C	.	-4.7	3.5	1.8	.	.
O=Cc1ccc(O)c(O)c1	-7.5	1.5	-2.5	3.6	2.3	.
CN(CCO)c1ccc2c(c1)Oc1ccccc1CN(Cc1cn(Cc3ccc(C(F)(F)F)cc3)nn1)S2(=O)=O	.	4.0	-0.4	5.0	.	.
CC[C@@H](C)[C@@H]1CN([C@@H](CN2CCC[C@H]2CN2C(N)=NC[C@H]2CC(C)C)C(C)C)C(=N)N1CCc1ccc(Cl)c(Cl)c1	-7.5	6.4	2.4	34.9*	8.6	46.5*
COc1ccccc1C(=O)NC1CCCCN(Cc2cccc(F)c2)C1=O (stereo not given)	.	-3.6	0.3	0.9	.	.
O=C(Nc1ccccc1F)Nc1cccc2ccc(O)cc12	1.2	10.7	5.8	30.9*	32.6	43.2*
Cc1ccc(C(=O)N/C(=C/c2ccco2)C(=O)N2CCCCCC2)cc1	0.8	5.2	10.4	14.9	-4.8	.
CCOc1ccc(C(=O)Nc2nc3ccccc3[nH]2)cc1OCC	-4.2	-1.4	0.0	35.4*	-3.3	40.2*
CN(c1ccccc1)c1ccc(/C=C(/CCC(=O)O)c2nc3ccccc3s2)cc1[N+](=O)[O-]	-9.6	7.0	10.9	46.4*	33.4	56.0*
Cc1ccc(CNc2nc(NCc3ccccc3)nc3ccsc23)c(C)c1	-2.3	11.2	-0.3	34.9*	.	47.2*
O=[N+]([O-])c1cccc(/C=N/n2c(COc3ccccc3)n[nH]c2=S)c1	-4.4	11.5	10.6	1.7	-6.4	.
Cc1ccc(N=Cc2ccc(N(C)C)cc2)cc1	-6.9	3.9	-2.7	-7.3	-1.5	.
CN(Cc1ccccc1F)C(=O)C1C2C=CC3(CN(Cc4ccccc4)C(=O)C13)O2 (stereo not given)	.	0.3	-7.5	3.8	.	.
COc1cccc(=O)c2c(C)n(-c3ccc(C(=O)O)cc3)c(C)c12	0.0	-2.3	8.5	30.2*	11.1	16.5
O=S(=O)(N=C1C=CC(=NS(=O)(=O)c2ccccc2)c2ccccc21)c1ccccc1	-6.1	3.5	16.6	63.8*	-2.1	76.2*
CC(Oc1ccc2c(-c3ccccc3)cc(=O)oc2c1)C(=O)NCC1CCC(C(=O)O)CC1 (stereo not given)	8.6	-1.0	-4.4	48.7*	-1.7	38.5*
C[C@H]1CN([C@@H](C)CO)S(=O)(=O)c2ccc(Br)cc2O[C@H]1CN(C)Cc1ccccc1	1.6	-0.2	3.3	75.4*	-12.4	-9.2
Cc1cccc(NC(=O)NNC(=O)c2ccccn2)c1	-1.2	-5.6	0.9	30.4*	3.2	27.1
